Assay results from the RNAGym collection of RNA variant scans (doi:10.1126/science.aae0568).
Variants at the floor of the assay were thinned out.

B1: tRNA (parent)
chain: GUUCCGUUGGCGUAAUGGUAACGCGUCUCCCUCCUAAGGAGAAGACUGCGGGUUCGAGUCCCGUACGGAACG

Variants of: B1
Assay: yeast fitness relative to wild type (ratio to wild type); higher = fitter; tRNA-Arg(CCU), competitive growth, 37 C, YPD
How it was run: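 Amplicons of the tRNA-Arg(CCU) gene were sequenced, 100-nucleotide paired-end, from the start population and from each end population of a pooled yeast competition. The competition, in six parallel replicates, lasted 24 hours in YPD at 37°C. Fitness relative to wild type was calculated from changes in genotype frequencies. Genotypes had to have ≥ 100 starting reads, and estimates < 0.5 were set to 0.5.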
For G12A U19A A20U A36U, the yeast fitness was ≤ 0.5. For G12A U28A U54C G63A A70G, the yeast fitness was ≤ 0.5. With G12A U19C U28C C55G the yeast fitness was ≤ 0.5. With G12C A20U C22G G50A C61A the yeast fitness was 0.567. U13A A14C C22A G48C gave a yeast fitness of 0.546. For G12C C33A G51C C62G, the yeast fitness was ≤ 0.5. G12U gave a yeast fitness of 1.04. Variant G12C has a yeast fitness of 0.98. Variant G12A U64A has a yeast fitness of 0.849. For G12C A14G G25A G41C C61U A70G, the yeast fitness was ≤ 0.5. For G12C C27U G39A, the yeast fitness was ≤ 0.5. In the case of G12C U16C, the yeast fitness is reported as 0.771. In the case of G12A U19C A21U A69C, the yeast fitness is reported as 0.653. Variant G12C U35G G58A G67A has a yeast fitness of 0.706. In the case of G12C U32G, the yeast fitness is reported as 0.689. G12C G63A gave a yeast fitness of 0.81. G12C G48A A69U showed a yeast fitness of 0.836. For G12A U13C C22A U26C U47A U54G, the yeast fitness was ≤ 0.5. G12A U13G A69C showed a yeast fitness of 0.598. For G12C C24U A42U C46A C55U C61G A69C, the yeast fitness was ≤ 0.5. Variant G12C G67U has a yeast fitness of 0.767. With G12C U28A A37G G38A A45U A70G the yeast fitness was ≤ 0.5. G12C U16A G23C C29A A45C G68A gave a yeast fitness of 0.748. With G12C A37U G38A C55G the yeast fitness was ≤ 0.5. With G12C A15U C49U the yeast fitness was ≤ 0.5. With G12C C27A A37G C49U G63A the yeast fitness was ≤ 0.5. With G12C G39A G68C the yeast fitness was ≤ 0.5. In the case of G12C A20U C33U A37U A57U, the yeast fitness is reported as ≤ 0.5. For G12C U35G A69C, the yeast fitness was 0.571. G12C U16A C24G G58C gave a yeast fitness of 0.567. With G12A U28G C30U C61A A69U the yeast fitness was 0.679. With G12C U13G A15C A36U the yeast fitness was ≤ 0.5. With G12C G39C G50C C61G the yeast fitness was ≤ 0.5. In the case of G12A U13G G23C C24G C29G A36C, the yeast fitness is reported as ≤ 0.5. For G12C C27U C33A A45C U54A, the yeast fitness was ≤ 0.5. With G12U A36G A69U the yeast fitness was 0.733. With G12C C24U C55U the yeast fitness was 0.564. With G12C A20U C24U G51A G68C the yeast fitness was ≤ 0.5. In the case of G12C G17A A20U C34A G41C, the yeast fitness is reported as ≤ 0.5. In the case of G12C G44A, the yeast fitness is reported as 0.879. With G12C U28G A37G G41A G48A G67C the yeast fitness was ≤ 0.5. In the case of G12C C61U C66G, the yeast fitness is reported as ≤ 0.5. With G12C G17C C22A U32A C34A A65C the yeast fitness was ≤ 0.5. For G12C C24G C49G, the yeast fitness was ≤ 0.5. G12C A14U A20U G23A G44A A57G A70U gave a yeast fitness of 0.575. G12C A14C showed a yeast fitness of 0.731. For G12C C30U U59A, the yeast fitness was ≤ 0.5. With G12A U19A C29G A43U C55U the yeast fitness was ≤ 0.5. For G12C A15C A20U G41A, the yeast fitness was ≤ 0.5. For G12C U28A G51A A57U C62U, the yeast fitness was 0.594. In the case of G12A U47G U53A, the yeast fitness is reported as ≤ 0.5. For G12C C24U C30U C60A, the yeast fitness was ≤ 0.5. In the case of G12C C27A, the yeast fitness is reported as 0.814. For G12C A20C C24A A36C G48C, the yeast fitness was ≤ 0.5. With G12C C22G G23A A37C A43C the yeast fitness was 0.534. With G12C C34A G44C the yeast fitness was ≤ 0.5. With G12A U28A C55G the yeast fitness was ≤ 0.5. In the case of G12C C24G U53C C60G, the yeast fitness is reported as ≤ 0.5. U13A A14G showed a yeast fitness of 0.843. For G12C U13A A36U, the yeast fitness was 0.626. For G12C G17A C46G C49U, the yeast fitness was ≤ 0.5. Variant G12C U28C U59A has a yeast fitness of 0.586. For G12C A20U A36G C46A U54A A70U, the yeast fitness was ≤ 0.5. For G12C G41C, the yeast fitness was 0.748. For G12C U16A G23C C29A C60A, the yeast fitness was ≤ 0.5. For G12C G68C, the yeast fitness was 0.823. G12A U13C A42U gave a yeast fitness of 0.561. With U13A A14C G18A G44A C66G the yeast fitness was ≤ 0.5. G12C G18C C66U gave a yeast fitness of 0.528. G12C C30U C31U gave a yeast fitness of 0.611. With G12C G17A C49A G56A the yeast fitness was ≤ 0.5. In the case of G12A U32C, the yeast fitness is reported as 0.914. In the case of G12C C24G C30A A43C C60U C62A, the yeast fitness is reported as ≤ 0.5. In the case of G12C G48A, the yeast fitness is reported as 1.01. For G12C G48C, the yeast fitness was 0.787. With G12C G18C C55U C60G the yeast fitness was ≤ 0.5. In the case of G12C A14G G18A C33G, the yeast fitness is reported as ≤ 0.5. In the case of G12C A42G U47C, the yeast fitness is reported as 0.634. In the case of G12C G39A A42C, the yeast fitness is reported as ≤ 0.5. G12C G25A G41C gave a yeast fitness of 0.591. For G12C C30G A45U C46A, the yeast fitness was 0.608. For G12C A14G C27U C33A A45C U54A, the yeast fitness was ≤ 0.5. In the case of U13A A14C C22A G48C G67U, the yeast fitness is reported as ≤ 0.5. With G12A U19C C31G the yeast fitness was ≤ 0.5.
